Data reported in ChEMBL document CHEMBL5107962, “Covalent sortase A inhibitor ML346 prevents Staphylococcus aureus infection of Galleria mellonella” (RSC Med Chem, 2022).
The source made the active and inactive calls. The rule behind the calls is not given here.

Tests used:
Cathepsin B [1] = target: T1, Cathepsin B (Homo sapiens, UniProt P07858); settings: dose 6.25 nM, time 15.0 min
Procathepsin L [2] = target: T2, Procathepsin L (Homo sapiens, UniProt P07711); experiment: Inhibition of cathepsin L (unknown origin) using Cbz-Phe-Arg-AMC as substrate preincubated for 5 mins followed by substrate addition and measured after 10 mins by fluorometric assay
Procedure, shortened: (§1)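 Cathepsin B solution (0.2 ng/µL) or cathepsin L solution (0.02 ng/µL) preincubated with compound at 40 °C for 5 min. Equal volume of pre-warmed Cbz-Phe-Arg-AMC solution added (40 µM for B, 80 µM for L). AMC fluorescence (ex 380/em 460 nm) read continuously for 10 min. Triplicates, two independent experiments, mean ± SEM.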
Target sequence in this assay (P07711 whole entry): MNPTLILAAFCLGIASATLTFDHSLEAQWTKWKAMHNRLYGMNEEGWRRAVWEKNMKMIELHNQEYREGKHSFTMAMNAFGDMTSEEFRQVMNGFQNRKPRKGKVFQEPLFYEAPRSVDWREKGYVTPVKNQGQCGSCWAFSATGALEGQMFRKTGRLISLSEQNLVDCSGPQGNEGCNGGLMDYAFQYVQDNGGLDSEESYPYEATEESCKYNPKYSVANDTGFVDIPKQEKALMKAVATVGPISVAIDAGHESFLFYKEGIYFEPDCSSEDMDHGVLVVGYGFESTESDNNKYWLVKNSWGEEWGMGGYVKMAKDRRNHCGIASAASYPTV

Procathepsin L [3] = target: T2, Procathepsin L; settings: dose 6.25 nM, time 15.0 min
Target sequence in this assay (P07711 114-333 limits assumed): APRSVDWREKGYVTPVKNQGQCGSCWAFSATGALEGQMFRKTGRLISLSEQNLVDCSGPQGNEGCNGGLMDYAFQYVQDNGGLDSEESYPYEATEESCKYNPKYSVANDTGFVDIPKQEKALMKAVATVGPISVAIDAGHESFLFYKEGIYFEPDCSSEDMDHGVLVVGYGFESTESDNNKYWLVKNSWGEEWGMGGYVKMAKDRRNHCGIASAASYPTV

Cathepsin B [4] = target: T1, Cathepsin B; experiment: Inhibition of cathepsin B (unknown origin) using Cbz-Phe-Arg-AMC as substrate preincubated for 5 mins followed by substrate addition and measured after 10 mins by fluorometric assay
Procedure, shortened: as §1

CC(C)C[C@H](NC(=O)[C@H]1O[C@@H]1C(=O)O)C(=O)NCCCCN=C(N)N [E-64]
inhibition (Cathepsin B [1]): Active
IC50 (Procathepsin L [2]): 2.3 nM
inhibition (Procathepsin L [3]): Active
IC50 (Cathepsin B [4]): 4.6 nM
